Data published in ChEMBL document CHEMBL1123270, “10-Acetyl-10-hydroxyxantho[2,3-f]tetralin 8-glycosides as angular chromophore analogues of anthracyclines: synthesis, redox properties, microsomal oxygen consumption, and antileukemic evaluation” (1986).
Values after ≈ are worked out from the molar mass of the structure shown.

Legend:
L1210 = experiment: Antileukemic cytotoxicity was evaluated for the compound against L1210 leukemia; assay type: functional; conditions: Mus musculus, read-out: ID50 (the source's name)
Outline: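 L1210 cells grown in McCoy's 5A with glutamine, HCO3-, antibiotics and 10% heat-inactivated horse serum, 37 °C, humidified 95:5 air/CO2. Seeded at 10^5 cells/mL; drug added at 10, 1, 0.1 or 0.01 μg/mL final. Cell concentration counted by Coulter Counter after 72 h; ID50 taken as concentration giving 50% growth inhibition.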

Rattus norvegicus = experiment: […] percent activity of doxorubicin was determined as augmentation of normal oxygen uptake by fresh rat liver microsomes used as measure of redox activity; assay type: functional; design: concentration or dose not given beside the values

Structure (SMILES) | IC50 (L1210) [µg/mL] | Activity (Rattus norvegicus) [%]
CC(=O)[C@@H]1Cc2c(c(O)cc3c(=O)c4ccccc4oc23)[C@@H](OC2C[C@@H](NC(=O)C(F)(F)F)[C@@H](OC(=O)c3ccc([N+](=O)[O-])cc3)C(C)O2)C1 (some centres not stated) | 10 (≈ 14.3 µM) | 6
CC(=O)[C@]1(O)Cc2c(c(O)cc3c(=O)c4ccccc4oc23)[C@@H](OC2C[C@@H](NC(=O)C(F)(F)F)[C@@H](OC(=O)c3ccc([N+](=O)[O-])cc3)C(C)O2)C1 (some centres not stated) | 8 (≈ 11.2 µM) | 10
CC(=O)[C@]1(O)Cc2c(c(O)cc3c(=O)c4ccccc4oc23)[C@@H](OC2C[C@@H](NC(=O)C(F)(F)F)[C@@H](O)C(C)O2)C1 (some centres not stated) | > 10 | 3
CC(=O)[C@@H]1Cc2c(c(O)cc3c(=O)c4ccccc4oc23)[C@@H](OC2C[C@@H](NC(=O)C(F)(F)F)[C@@H](O)C(C)O2)C1 (some centres not stated) | 10 (≈ 18.2 µM) | 6
CC(=O)OCC1OC(O[C@H]2C[C@H](C(C)=O)Cc3c2c(O)cc2c(=O)c4ccccc4oc32)[C@@H](NC(=O)C(F)(F)F)C(OC(C)=O)[C@H]1OC(C)=O (some centres not stated) | > 10 | 4
CC(=O)[C@@H]1Cc2c(c(O)cc3c(=O)c4ccccc4oc23)[C@@H](OC2C[C@@H](N)[C@@H](O)C(C)O2)C1 (some centres not stated) | 8 (≈ 17.6 µM) | 10
